One experiment relates to HCT-15. Nature of the experiment: Growth inhibition of human HCT15 cells at 10 uM by sulforhodamine B assay. It is filed as functional. To be noted: read-out: GI. In short, it runs like this:
(§1)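 Single-dose 10 µM screen by sulforhodamine B assay, reported as percent inhibition of cell proliferation. Cells grown in medium with 10% heat-inactivated FBS at 37 °C, 5% CO2, and treated at about 70% confluence or in log phase. Compounds dissolved in DMSO; controls received vehicle (<0.5% v/v).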

Experiment [1] is described as follows: Growth inhibition of human 502713 cells at 10 uM by sulforhodamine B assay. It is filed as functional. Particulars: read-out: GI. In short, it runs like this: as §1
For another experiment, the system named is HEp-2. As to the kind of experiment: Growth inhibition of human Hep2 cells at 10 uM by sulforhodamine B assay. It is filed as functional. Particulars: read-out: GI. In a few lines: as §1
The next experiment has as its system OVCAR-5. As to the kind of experiment: Growth inhibition of human OVCAR5 cells at 10 uM by sulforhodamine B assay. Type of experiment: functional. Particulars: read-out: GI. In short, it runs like this: as §1
For another experiment, the system named is CV-1. As to the kind of experiment: Growth inhibition of african green monkey CV1 cells after 48 hrs by MTT assay. It is filed as cell-based. Particulars: Chlorocebus aethiops, CV-1, 48 h.
Experiment [2] relates to HL-60. As to the kind of experiment: Induction of apoptosis in human HL60 cells assessed as non-viable necrotic cells at 1 uM after 24 hrs using Annexin V-FITC and propidium iodide staining by flow cytometry relative to control. Type of experiment: functional. In short, it runs like this:
(§2)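 HL-60 cells (1 x 10^5 per 1.5 mL) treated 24 h, washed twice in PBS and stained in binding buffer with annexin V-FITC and PI. Flow cytometry with FITC in FL-1 (530 nm) and PI in FL-2 (585 nm), using quadrant statistics: lower right taken as apoptotic, upper right as post-apoptotic necrotic. Representative of three independent experiments.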

The test system of experiment [3] is HL-60. Nature of the experiment: Induction of apoptosis in human HL60 cells assessed as late apoptotic cells at 1 uM after 24 hrs using Annexin V-FITC and propidium iodide staining by flow cytometry relative to control. It is filed as functional. In short, it runs like this: as §2
The subject of experiment [4] is HL-60. As to the kind of experiment: Induction of apoptosis in human HL60 cells assessed as caspase9 activation using LEHD-AMC as substrate at 1 uM after 24 hrs by fluorimetry relative to control. Type of experiment: functional. In short, it runs like this: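 HL-60 cells (2 x 10^6) treated 24 h, washed and lysed. Caspase-3, -8 and -9 activities in lysates measured fluorometrically with a commercial caspase fluorescent assay kit. Two independent experiments, each in duplicate.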

Experiment [5] deals with HL-60. As to the kind of experiment: Induction of apoptosis in human HL60 cells assessed as DNA ladder formation at 1 uM after 24 hrs by agarose gel electrophoresis. It is filed as functional, cell-based. In short, it runs like this: (§3)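 Cells treated 24 h, then 2 x 10^6 cells lysed (Triton X-100 buffer, pH 8.0) with RNase at 37 °C for 90 min and proteinase-K at 50 °C for 1 h. DNA phenol/chloroform-extracted and ethanol-precipitated, then run on 1.8% agarose at 50 V for 1.5 h in TAE. Ladders viewed under UV.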

For another experiment, the system named is SiHa. As to the kind of experiment: Induction of apoptosis in human SiHa cells assessed as DNA ladder formation at 10 uM after 24 hrs by agarose gel electrophoresis. Type of experiment: functional, cell-based. In short, it runs like this:
as §3

The test system of a further experiment is HeLa. Nature of the experiment: Induction of apoptosis in human HeLa cells assessed as DNA ladder formation at 10 uM after 24 hrs by agarose gel electrophoresis. Type of experiment: functional, cell-based. In short, it runs like this: as §3
For experiment [6], the system named is HL-60. As to the kind of experiment: Cell cycle arrest in human HL60 cells assessed as accumulation at sub-G0 phase measuring DNA damage at 1 uM after 24 hrs using propidium iodide staining by flow cytometry (reference value: 1%). Type of experiment: functional. In short, it runs like this: (§4)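 HL-60 cells (1 x 10^5 per 1.5 mL) treated 24 h, then fixed in 70% cold ethanol at −20 °C overnight. RNase digestion (400 µg/ml) at 37 °C for 45 min, then propidium iodide (10 µg/ml) for 30 min. Flow cytometry on 10,000 events, FL2-A vs FL2-W, with doublet discrimination. Sub-G0 (hypodiploid) peak taken as apoptotic cells. Mean ± SD of three independent experiments.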

Experiment [7] relates to HL-60. As to the kind of experiment: Cell cycle arrest in human HL60 cells assessed as accumulation at S phase at 1 uM after 24 hrs using propidium iodide staining by flow cytometry. It is filed as functional, cell-based. In a few lines: as §4
The test system of experiment [8] is HL-60. As to the kind of experiment: Inhibition of NF-kappaB expression in human HL60 cells at 1 uM after 24 hrs by Western blotting. Type of experiment: functional, cell-based. In short, it runs like this:
(§5)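 HL-60 cells treated 24 h and lysed in RIPA buffer on ice; protein measured by Bradford against a BSA standard. 50 µg resolved by SDS-PAGE and transferred to PVDF, blocked in 5% milk/TBST, then primary antibodies 1:1000 for 2 h and HRP secondary 1:1000 for 1 h. ECL detection with β-actin as loading control; bands quantified by densitometry.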

Experiment [9] deals with HL-60. As to the kind of experiment: Inhibition of Bcl-2 expression in human HL60 cells at 1 uM after 24 hrs by Western blotting. Type of experiment: functional, cell-based. In a few lines:
as §5

Experiment [10] concerns HL-60. As to the kind of experiment: Induction of apoptosis in human HL60 cells assessed as decrease in size at 1 uM after 12 hrs by scanning electron microscopy. Type of experiment: functional, cell-based. In a few lines:
(§6)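 HL-60 cells at 2 x 10^5/ml in 10% FCS medium exposed to 0.5 or 1 µM for 6–48 h; DMSO vehicle controls. Cells fixed in 2.5% glutaraldehyde in 0.1 M phosphate (pH 7.2) at 4 °C for 1 h, post-fixed in 1% OsO4 and ethanol-dehydrated. Critical-point dried, gold-coated, and imaged by SEM at 40 kV.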

For experiment [11], the system named is HL-60. As to the kind of experiment: Induction of apoptosis in human HL60 cells assessed as blebbing of plasma membrane at 1 uM after 12 hrs by scanning electron microscopy. It is filed as functional, cell-based. In a few lines:
as §6

The source made the active and inactive calls. No cut-off for these calls is given here.

With `O=C(Nc1nc2ccc([N+](=O)[O-])cc2s1)c1cccnc1Nc1cc(F)c(F)c(F)c1`, the inhibition of growth at 10 µM was 62% in the experiment on HCT-15, 80% in experiment [1], 0% with HEp-2 and 52% with OVCAR-5. Further, in the experiment with CV-1, the IC50 was more than 100 µM. For the same molecule, the Activity in the experiment with HL-60 [2] was determined as 47%; with HL-60 [3], 8%; with HL-60 [6], 94%. The “fold change (FC)” value in the experiment on HL-60 [4] amounted to 2. The result in the experiment with HL-60 [5], in the experiment with HL-60 [10] and in the experiment with HL-60 [11] was Active. Further, the result in the experiment with SiHa, with HeLa and in the experiment on HL-60 [7] was inactive. Besides, the inhibition entry in the experiment with HL-60 [8] was “Active”. Moreover, the inhibition entry with HL-60 [9] is “inactive”.

Source of the values: ChEMBL document CHEMBL1926589, “2-Anilinonicotinyl linked 2-aminobenzothiazoles and [1,2,4]triazolo[1,5-b] [1,2,4]benzothiadiazine conjugates as potential mitochondrial apoptotic inducers” (Bioorg Med Chem, 2011).
